Reference: article PMC3988263 (European journal of pharmacology, 2011)

Assays:
[1] = test system: mice (sedation/motor function); experiment: Horizontal wire test of behavioral toxicity; format: in vivo, mouse
[2] = test system: mice (retention time on inverted wire grid); experiment: Inverted grid test of behavioral toxicity; format: in vivo, mouse
[3] = test system: mouse liver microsomes (cytochrome P450, harmaline O-demethylation); experiment: Harmaline O-demethylation to harmalol in mouse liver microsomes; format: in vitro ADME
[4] = test system: GABAA receptor α1-null mice (tremor); experiment: Tremor measurement in the GABAA receptor α1-null model; format: in vivo, mouse; conditions: for tremor reduction compared to baseline: 20 mg/kg i.p., 30 min after drug, tail suspension
[5] = test system: harmaline-induced tremor in ICR mice; experiment: Tremor measurement in the harmaline model; format: in vivo, mouse; conditions: harmaline 20 mg/kg
Procedure, shortened: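 Male ICR mice (20–24 g) sat on a motion-sensing platform; 20 min baseline, then harmaline 20 mg/kg, then test compound or saline vehicle 15 min later (time 0); 100 min recording; 5–6 mice/group. Read-out was 10–16 Hz motion power as % of 0–33 Hz power over 20–60 and 60–100 min. Reduction = 100×(1−[(DT−DB)/(mean VT−mean VB)]) versus vehicle group; repeated-measures ANOVA.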

[6] = test system: mice (sedation or ataxia); experiment: Gross observation in open fields; format: in vivo, mouse; conditions: doses below 200 mg/kg
[7] = test system: CYP3A (mouse liver microsomes)
[8] = test system: high voltage calcium channels; conditions: at 100 µM; ref Huang et al., 2004; Li et al., 2005; cited from earlier work
human CYP2D6 = conditions: ref Bui et al., 2008; cited from earlier work
human recombinant CYP3A4 = conditions: ref Bui et al., 2008; cited from earlier work
pentylenetetrazol model = conditions: ref Handforth et al., 2010; cited from earlier work
[9] = test system: cytochrome P450 (harmaline O-demethylation to harmalol); experiment: Harmaline O-demethylation to harmalol in mouse liver microsomes; format: in vitro ADME; conditions: mouse, mouse liver microsomes, pH 7.5, probe harmaline (10 µM)
blood pressure = conditions: ref Dogrul et al., 2003; cited from earlier work
[10] = ref Ertel and Clozel, 1997; cited from earlier work
[11] = 12.5 mg/kg i.p., 20–60 min post-drug
[12] = 12.5 mg/kg i.p., 60–100 min post-drug

For `CC(C)[C@H]1c2ccc(F)cc2CC[C@@]1(CCN(C)CCCc1nc2ccccc2[nH]1)OC(=O)C1CC1.Cl.Cl` [NNC 55-0396, (1S,2S)-2-(2-(N-[(3-benzimidazol-2-yl)propyl]-N-methylamino)ethyl)-6-fluoro-1,2,3,4-tetrahydro-1-isopropyl-2-naphtyl cyclopropanecarboxylate dihydrochloride], the “dose at which 3/6 failed the horizontal wire test” value ([1]; mouse, in vivo, ip) was 300 mg/kg, the “maximal dose at which 6/6 mice passed the horizontal wire test” value ([1]; mouse, in vivo, ip) was 200 mg/kg and the “appearance (sedation) of drug/harmaline mice” value ([2]; drug 20 mg/kg i.p. then harmaline 20 mg/kg s.c.) was “did not appear sedated”. The “retention on the inverted grid compared with vehicle/harmaline mice” value ([2]; mouse, in vivo) was “better than vehicle/harmaline mice”, the Ki [3] was 950 nM and the “Ki for harmaline O-demethylation relative to mibefradil” value [3] was “approximately three-fold higher”. For the same compound, the “O-demethylation of harmaline, percentage of normal (mean ± S.D.)” value ([3]; drug 100 nM, 10 µM harmaline, mouse liver microsomes) was 103.7 ± 12.8%, the “O-demethylation of harmaline, percent of normal (mean ± S.D.)” value ([3]; drug 10 µM, 10 µM harmaline, mouse liver microsomes) was 46.6 ± 5.3% and the “tremor reduction compared to baseline” value [4] was 49.2%. For the same compound, the “effect on the tremor motion power peak” value ([4]; 40 mg/kg i.p., individual α1-null mouse, retest 30 min later) was “suppressed the tremor motion power peak”, the “tremor generation reduced compared to the vehicle group” value (“tremor generation reduced” for short) [5, 11] was 48.5 ± 12.4% and the “tremor generation reduced” value [5, 12] was 48.9 ± 13.6%. The “tremor generation reduced” value ([5]; 20 mg/kg i.p., 20–60 min post-drug) was 73.6 ± 20.1%, the “tremor generation reduced” value ([5]; 20 mg/kg i.p., 60–100 min post-drug) was 85.1 ± 29.1% and the “gross observations in open fields: sedation or ataxia” value [6] was “did not reveal sedation or ataxia”. For the same compound, the Ki [7] was 710 nM, the “Ki for testosterone 6-β-hydroxylation relative to mibefradil” value [7] was “over five-fold higher” and the “effect against high voltage calcium channels” value [8] was “no effect”. For the same compound, the “Ki for human CYP2D6 relative to mibefradil” value (human CYP2D6) was “one-fourth that of mibefradil”, the “fold higher Ki than mibefradil” value (human recombinant CYP3A4) was 9 fold and the anti-seizure efficacy (pentylenetetrazol model) was “anti-seizure efficacy”.

With `COc1ccc2c3c([nH]c2c1)C(C)=NCC3` [harmaline] the “retention time on the wire grid compared with vehicle/vehicle controls” value ([2]; vehicle-pre-treated mice, harmaline 20 mg/kg s.c., test 30 min later) was “reduced retention times on the wire grid”.

In the case of `COCC(=O)O[C@]1(CCN(C)CCCc2nc3ccccc3[nH]2)CCc2cc(F)ccc2[C@@H]1C(C)C` [mibefradil], the “maximal dose at which 6/6 mice passed the horizontal wire test” value ([1]; i.p., tested at 10-min intervals for 1.5 h) is reported as 20 mg/kg, the “dose at which 3/6 failed the horizontal wire test” value ([1]; mouse, in vivo, ip, 1.5 h) is reported as 30 mg/kg and the “appearance (sedation) of drug/harmaline mice” value ([2]; mouse, in vivo) is reported as “appeared sedated”. For the same compound, the “retention on the inverted grid compared with vehicle/harmaline mice” value ([2]; mouse, in vivo) was “worse retention”, the Ki at 20 min [9] was 290 nM and the “Ki for harmaline O-demethylation relative to NNC 55-0396” value ([3]; mouse liver microsomes) was “less than a third that of NNC 55-0396”. For the same compound, the “tremor reduction compared to baseline” value [4] was “no effect on tremor”, the “tremor generation reduced” value [5, 11] was 23.1 ± 3.9% and the “tremor generation reduced” value [5, 12] was 20.8 ± 11.5%. For the same compound, the “dose reported to produce severe hypotension” value (blood pressure) was 30 mg/kg and the “crossing of the blood–brain-barrier” value [10] was “does not cross the blood–brain-barrier”.
